Experimental data as given in ChEMBL document CHEMBL1142735, “Discovery of a new series of centrally active tricyclic isoxazoles combining serotonin (5-HT) reuptake inhibition with alpha2-adrenoceptor blocking activity” (J Med Chem, 2005).
pKi: −log10 of the molar value.

Key:
[1] = target: Sodium-dependent serotonin transporter (Homo sapiens, UniProt P31645); assay: Binding affinity for serotonin transporter
How it was run: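 Human platelet membranes (50 µg protein) in 50 mM Tris-HCl pH 7.4 with 120 mM NaCl and 5 mM KCl. Competition against [3H]paroxetine (0.5 nM), 60 min at 25 °C. Nonspecific binding defined with imipramine (1 µM). Filtration over 0.1% PEI-presoaked GF/B, washed with incubation buffer. Sigmoidal fit of specific binding; Ki via Cheng-Prusoff.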

[2] = target: T1, Alpha-2C adrenergic receptor (Homo sapiens, UniProt P18825); assay: Binding affinity for alpha-2C adrenergic receptor
T1 sequence (P18825 whole entry): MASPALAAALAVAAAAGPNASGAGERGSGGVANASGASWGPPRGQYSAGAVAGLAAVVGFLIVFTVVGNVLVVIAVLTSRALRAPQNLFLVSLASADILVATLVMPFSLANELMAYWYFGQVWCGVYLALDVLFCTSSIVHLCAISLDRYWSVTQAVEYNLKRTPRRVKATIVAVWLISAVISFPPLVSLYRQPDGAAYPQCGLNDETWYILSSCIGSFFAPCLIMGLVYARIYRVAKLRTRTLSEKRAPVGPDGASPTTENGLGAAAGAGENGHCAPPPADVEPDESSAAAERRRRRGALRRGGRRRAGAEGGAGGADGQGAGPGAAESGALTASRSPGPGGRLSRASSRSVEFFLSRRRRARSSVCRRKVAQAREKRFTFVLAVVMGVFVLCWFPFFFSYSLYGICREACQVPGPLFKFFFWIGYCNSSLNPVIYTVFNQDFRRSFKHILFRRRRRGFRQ
How it was run: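 Human alpha2C receptor stably expressed in CHO cell membranes (5-10 µg protein) in 25 mM glycylglycine, pH 7.6. Competition against [3H]rauwolscine (1 nM), 30 min at 25 °C. Nonspecific binding defined with spiroxatrine (1 µM). Rapid filtration over GF/B, washed with ice-cold 50 mM Tris-HCl pH 8.0, scintillation counting. Sigmoidal curves fitted; Ki by Cheng-Prusoff.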

Rattus norvegicus [3] = assay: Effective dose concentration for reversal of medetomidine-Induced loss of righting was determined by subcutaneous administration; assay type: functional, organism-based
How it was run: (§1)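 Male Wistar rats (200-250 g), fasted overnight, given test compound or solvent sc before challenge. Loss of righting induced by medetomidine 0.10 mg/kg iv; reversal means no loss of righting. Excitation induced by pCA 5 mg/10 mL/kg sc and scored 0-3 over 15 min starting 45 min after pCA; inhibition means score <2.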

Rattus norvegicus [4] = assay: Effective dose concentration for antagonism ofpCA-Induced excitation was determined by subcutaneous administration; assay type: functional, organism-based; how it was run: as §1
[5] = target: Sodium-dependent dopamine transporter (Rattus norvegicus, UniProt P23977); assay: Inhibition of [3H]WIN-35428 binding to Dopamine transporter of rat striatum; assay type: tissue-based
How it was run: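 Competition binding using rat striatum membranes incubated with the radioligand under optimized conditions, separated by filtration.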

[6] = target: 5-hydroxytryptamine receptor 2A (Homo sapiens, UniProt P28223); assay: Inhibition of [125I]- R91150 binding to 5-hydroxytryptamine 2A receptor
How it was run: (§2)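 Radioligand competition binding on membranes from cell lines carrying the human target, incubated with the labelled ligand under optimized conditions. Separation by filtration, except α1A and D3, which used scintillation proximity assay.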

[7] = target: T2, 5-hydroxytryptamine receptor 1A (Homo sapiens, UniProt P08908); assay: Inhibition of [3H]8-OH-DPAT binding to 5-hydroxytryptamine 1A receptor; how it was run: as §2
T2 sequence (P08908 whole entry): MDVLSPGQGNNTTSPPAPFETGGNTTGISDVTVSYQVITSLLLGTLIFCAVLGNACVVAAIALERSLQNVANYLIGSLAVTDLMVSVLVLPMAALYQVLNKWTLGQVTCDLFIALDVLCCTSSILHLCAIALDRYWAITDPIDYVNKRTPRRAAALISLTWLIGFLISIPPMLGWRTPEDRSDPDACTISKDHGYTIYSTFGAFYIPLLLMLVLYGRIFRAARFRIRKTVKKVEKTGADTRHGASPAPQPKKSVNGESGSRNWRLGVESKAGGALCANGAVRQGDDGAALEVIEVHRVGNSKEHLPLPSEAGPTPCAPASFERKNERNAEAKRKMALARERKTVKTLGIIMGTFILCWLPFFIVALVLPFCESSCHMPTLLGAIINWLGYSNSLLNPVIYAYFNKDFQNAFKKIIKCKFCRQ

D(4) dopamine receptor = target: T3, D(4) dopamine receptor (Homo sapiens, UniProt P21917); assay: Inhibition of [3H]spiperone binding to Dopamine receptor D4; how it was run: as §2
T3 sequence (P21917 whole entry): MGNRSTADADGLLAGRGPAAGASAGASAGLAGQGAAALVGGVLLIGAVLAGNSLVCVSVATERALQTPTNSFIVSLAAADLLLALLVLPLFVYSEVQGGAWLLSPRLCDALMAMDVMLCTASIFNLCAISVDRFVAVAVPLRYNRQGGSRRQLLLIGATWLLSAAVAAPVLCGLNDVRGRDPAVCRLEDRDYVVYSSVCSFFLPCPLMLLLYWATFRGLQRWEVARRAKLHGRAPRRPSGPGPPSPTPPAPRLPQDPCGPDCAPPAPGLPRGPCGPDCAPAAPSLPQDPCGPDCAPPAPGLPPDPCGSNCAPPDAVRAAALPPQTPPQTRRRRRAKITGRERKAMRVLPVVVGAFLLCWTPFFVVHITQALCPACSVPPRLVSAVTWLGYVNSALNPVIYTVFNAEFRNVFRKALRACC

D(2) dopamine receptor = D(2) dopamine receptor (Homo sapiens, UniProt P14416); assay: Inhibition of [3H]spiperone binding to Dopamine receptor D2; how it was run: as §2
Rattus norvegicus [8] = assay: Effective dose for antagonism ofpCA-Induced excitation was determined by oral administration; assay type: functional
How it was run: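 Oral pretreatment of overnight-fasted male Wistar rats (200-250 g), then medetomidine 0.10 mg/kg iv (reversal means no loss of righting) or pCA 5 mg/kg sc (excitation scored 0-3 over 15 min from 45 min after pCA; inhibition means score <2). Doses taken from a geometric series.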

[9] = target: T4, Adrenergic receptor alpha-1 (Homo sapiens, UniProt P35348+P25100+P35368); assay: Inhibition of [3H]- prazosin binding to alpha-1 adrenergic receptor; assay type: protein assay; how it was run: as §2
T4 sequence (P35348 whole entry): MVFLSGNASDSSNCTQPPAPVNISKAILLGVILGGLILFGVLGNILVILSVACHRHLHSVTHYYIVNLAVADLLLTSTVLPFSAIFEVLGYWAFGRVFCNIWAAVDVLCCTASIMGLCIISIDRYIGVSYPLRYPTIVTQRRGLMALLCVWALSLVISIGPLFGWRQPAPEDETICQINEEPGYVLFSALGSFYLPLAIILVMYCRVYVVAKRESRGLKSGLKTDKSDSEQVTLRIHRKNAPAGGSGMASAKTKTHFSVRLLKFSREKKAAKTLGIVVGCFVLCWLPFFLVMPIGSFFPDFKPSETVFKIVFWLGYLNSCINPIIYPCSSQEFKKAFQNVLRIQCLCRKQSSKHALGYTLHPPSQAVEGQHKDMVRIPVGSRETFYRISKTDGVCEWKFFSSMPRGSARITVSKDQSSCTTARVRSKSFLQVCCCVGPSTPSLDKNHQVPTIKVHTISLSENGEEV
T4 sequence (P25100 whole entry): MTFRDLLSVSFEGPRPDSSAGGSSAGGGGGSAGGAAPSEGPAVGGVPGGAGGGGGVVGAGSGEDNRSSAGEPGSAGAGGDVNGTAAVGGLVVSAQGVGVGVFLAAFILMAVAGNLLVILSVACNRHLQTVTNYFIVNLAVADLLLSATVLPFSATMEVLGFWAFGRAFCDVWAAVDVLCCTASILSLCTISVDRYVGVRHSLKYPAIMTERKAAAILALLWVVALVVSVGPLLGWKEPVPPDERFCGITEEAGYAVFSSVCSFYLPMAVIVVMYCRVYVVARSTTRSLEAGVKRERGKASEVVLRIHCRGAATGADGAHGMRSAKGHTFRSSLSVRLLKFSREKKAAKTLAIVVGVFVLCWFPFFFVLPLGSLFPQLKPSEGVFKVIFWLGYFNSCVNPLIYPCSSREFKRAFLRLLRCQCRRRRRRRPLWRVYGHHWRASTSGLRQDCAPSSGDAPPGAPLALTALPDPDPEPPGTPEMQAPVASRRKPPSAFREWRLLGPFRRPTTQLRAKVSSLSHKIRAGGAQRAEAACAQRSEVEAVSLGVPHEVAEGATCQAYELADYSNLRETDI
T4 sequence (P35368 whole entry): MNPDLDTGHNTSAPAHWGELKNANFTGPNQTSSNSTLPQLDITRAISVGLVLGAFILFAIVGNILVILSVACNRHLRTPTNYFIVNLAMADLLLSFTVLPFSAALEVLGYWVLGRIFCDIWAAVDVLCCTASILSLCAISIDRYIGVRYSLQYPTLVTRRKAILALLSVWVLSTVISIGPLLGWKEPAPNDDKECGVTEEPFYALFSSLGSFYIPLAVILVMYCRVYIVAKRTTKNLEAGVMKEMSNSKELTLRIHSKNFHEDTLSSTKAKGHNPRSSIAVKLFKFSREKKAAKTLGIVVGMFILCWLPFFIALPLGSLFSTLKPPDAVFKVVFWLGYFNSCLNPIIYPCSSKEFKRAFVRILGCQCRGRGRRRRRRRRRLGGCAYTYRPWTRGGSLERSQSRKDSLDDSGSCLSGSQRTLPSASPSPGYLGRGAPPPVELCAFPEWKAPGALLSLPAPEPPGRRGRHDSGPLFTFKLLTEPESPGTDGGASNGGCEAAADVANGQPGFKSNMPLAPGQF

[10] = target: T5, 5-hydroxytryptamine receptor 2C (Homo sapiens, UniProt P28335); assay: Inhibition of [3H]- mesulergine binding to 5-hydroxytryptamine 2C receptor; how it was run: as §2
T5 sequence (P28335 whole entry): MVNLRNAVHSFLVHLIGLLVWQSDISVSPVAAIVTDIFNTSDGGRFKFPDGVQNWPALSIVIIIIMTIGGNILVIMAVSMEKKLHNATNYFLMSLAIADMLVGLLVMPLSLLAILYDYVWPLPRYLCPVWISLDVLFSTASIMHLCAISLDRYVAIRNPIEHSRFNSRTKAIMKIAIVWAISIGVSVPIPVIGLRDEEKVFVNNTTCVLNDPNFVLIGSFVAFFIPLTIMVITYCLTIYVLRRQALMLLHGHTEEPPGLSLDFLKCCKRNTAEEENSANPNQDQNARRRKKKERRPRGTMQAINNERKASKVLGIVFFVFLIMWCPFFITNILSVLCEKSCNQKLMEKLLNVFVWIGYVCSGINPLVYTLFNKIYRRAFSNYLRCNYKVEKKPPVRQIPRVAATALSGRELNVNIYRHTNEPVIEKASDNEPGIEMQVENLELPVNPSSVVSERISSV

Histamine H1 receptor = Histamine H1 receptor (Homo sapiens, UniProt P35367); assay: Inhibition of [3H]pyrilamine binding to Histamine H1 receptor
How it was run: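 Radioligand competition on membranes from a cell line transfected with the human target, incubated under optimized conditions. Stopped by rapid filtration. Ki by Cheng-Prusoff.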

[11] = target: Norepinephrine transporter (Rattus norvegicus, UniProt Q9WTR4); assay: Inhibition of [3H]-nisoxetine binding to Norepinephrine transporter from rat cortex
How it was run: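 Radioligand competition on rat cortex membranes, incubated under optimized conditions. Stopped by rapid filtration. Ki by Cheng-Prusoff.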

[12] = target: 5-hydroxytryptamine receptor 7 (Homo sapiens, UniProt P34969); assay: Inhibition of [3H]5-HT binding to 5-hydroxytryptamine 7 receptor; how it was run: as §2
Sequence of 5-hydroxytryptamine receptor 7 (P34969 whole entry): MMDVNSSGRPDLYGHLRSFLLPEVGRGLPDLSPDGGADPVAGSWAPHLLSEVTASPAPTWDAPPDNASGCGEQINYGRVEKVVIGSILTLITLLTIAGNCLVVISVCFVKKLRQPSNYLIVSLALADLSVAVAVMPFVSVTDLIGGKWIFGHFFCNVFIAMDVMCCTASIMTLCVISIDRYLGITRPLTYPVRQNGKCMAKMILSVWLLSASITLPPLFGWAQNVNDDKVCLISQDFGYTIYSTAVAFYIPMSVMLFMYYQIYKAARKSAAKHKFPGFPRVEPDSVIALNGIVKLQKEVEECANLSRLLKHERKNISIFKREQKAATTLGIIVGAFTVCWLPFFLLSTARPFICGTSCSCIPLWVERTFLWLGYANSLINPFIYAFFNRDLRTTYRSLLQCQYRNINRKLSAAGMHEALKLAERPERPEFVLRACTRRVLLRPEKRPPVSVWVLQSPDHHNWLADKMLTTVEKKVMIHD

Sequence of D(2) dopamine receptor (P14416 whole entry): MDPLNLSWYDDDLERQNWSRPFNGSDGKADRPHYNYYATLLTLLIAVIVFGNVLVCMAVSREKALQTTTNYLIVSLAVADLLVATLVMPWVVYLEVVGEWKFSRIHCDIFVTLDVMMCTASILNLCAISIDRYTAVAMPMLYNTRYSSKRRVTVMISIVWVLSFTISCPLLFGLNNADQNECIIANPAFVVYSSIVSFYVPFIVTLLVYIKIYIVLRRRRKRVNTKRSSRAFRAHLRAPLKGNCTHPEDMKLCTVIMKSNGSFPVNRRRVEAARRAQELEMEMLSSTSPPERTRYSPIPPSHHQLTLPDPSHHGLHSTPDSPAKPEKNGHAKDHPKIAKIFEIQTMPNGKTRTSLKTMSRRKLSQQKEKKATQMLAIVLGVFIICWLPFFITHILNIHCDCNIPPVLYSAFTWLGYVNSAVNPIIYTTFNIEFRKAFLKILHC
Sequence of Histamine H1 receptor (P35367 whole entry): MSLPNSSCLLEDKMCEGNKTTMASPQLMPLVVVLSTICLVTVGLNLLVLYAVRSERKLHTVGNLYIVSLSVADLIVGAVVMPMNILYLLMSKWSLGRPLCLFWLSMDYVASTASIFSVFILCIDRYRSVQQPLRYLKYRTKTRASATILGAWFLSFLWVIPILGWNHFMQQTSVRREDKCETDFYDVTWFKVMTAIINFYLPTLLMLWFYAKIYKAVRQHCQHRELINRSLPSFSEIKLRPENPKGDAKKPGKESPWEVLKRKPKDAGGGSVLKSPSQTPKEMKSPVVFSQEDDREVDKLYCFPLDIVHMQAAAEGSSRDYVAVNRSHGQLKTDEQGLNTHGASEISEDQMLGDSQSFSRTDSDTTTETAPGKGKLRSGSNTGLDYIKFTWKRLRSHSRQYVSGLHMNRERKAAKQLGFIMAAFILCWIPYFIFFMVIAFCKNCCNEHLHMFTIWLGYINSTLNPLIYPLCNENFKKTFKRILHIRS
Sequence of Sodium-dependent dopamine transporter (P23977 whole entry): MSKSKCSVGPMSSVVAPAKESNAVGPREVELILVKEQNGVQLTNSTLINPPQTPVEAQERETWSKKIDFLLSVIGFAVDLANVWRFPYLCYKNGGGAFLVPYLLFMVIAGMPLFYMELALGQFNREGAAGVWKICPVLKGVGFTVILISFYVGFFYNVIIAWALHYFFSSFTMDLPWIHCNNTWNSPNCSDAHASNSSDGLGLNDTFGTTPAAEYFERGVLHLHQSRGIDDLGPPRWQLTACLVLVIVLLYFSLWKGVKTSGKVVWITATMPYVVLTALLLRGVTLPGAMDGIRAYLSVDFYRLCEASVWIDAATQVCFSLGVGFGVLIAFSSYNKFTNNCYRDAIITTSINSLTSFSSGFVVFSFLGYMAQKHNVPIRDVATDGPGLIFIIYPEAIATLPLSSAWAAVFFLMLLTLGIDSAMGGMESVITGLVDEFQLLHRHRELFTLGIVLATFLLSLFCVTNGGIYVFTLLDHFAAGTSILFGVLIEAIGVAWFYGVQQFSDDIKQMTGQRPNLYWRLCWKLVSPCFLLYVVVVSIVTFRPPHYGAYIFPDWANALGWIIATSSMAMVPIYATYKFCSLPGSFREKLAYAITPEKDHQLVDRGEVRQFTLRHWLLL
Sequence of Norepinephrine transporter (Q9WTR4 whole entry): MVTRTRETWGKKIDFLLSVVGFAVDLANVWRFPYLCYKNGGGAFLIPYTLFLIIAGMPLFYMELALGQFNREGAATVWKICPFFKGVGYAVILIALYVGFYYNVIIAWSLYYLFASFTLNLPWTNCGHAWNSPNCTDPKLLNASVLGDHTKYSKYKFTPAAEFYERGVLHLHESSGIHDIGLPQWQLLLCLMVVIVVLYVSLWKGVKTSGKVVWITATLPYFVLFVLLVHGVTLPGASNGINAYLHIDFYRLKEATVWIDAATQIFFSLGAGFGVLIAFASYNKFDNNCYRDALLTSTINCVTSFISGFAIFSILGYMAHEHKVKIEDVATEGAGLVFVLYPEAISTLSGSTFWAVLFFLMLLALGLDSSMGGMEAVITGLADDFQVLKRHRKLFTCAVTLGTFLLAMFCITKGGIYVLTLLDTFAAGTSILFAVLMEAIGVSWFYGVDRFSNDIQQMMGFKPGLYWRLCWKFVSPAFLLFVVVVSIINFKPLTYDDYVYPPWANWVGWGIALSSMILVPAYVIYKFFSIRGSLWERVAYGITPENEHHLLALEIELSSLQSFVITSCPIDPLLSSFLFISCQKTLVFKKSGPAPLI
Sequence of 5-hydroxytryptamine receptor 2A (P28223 whole entry): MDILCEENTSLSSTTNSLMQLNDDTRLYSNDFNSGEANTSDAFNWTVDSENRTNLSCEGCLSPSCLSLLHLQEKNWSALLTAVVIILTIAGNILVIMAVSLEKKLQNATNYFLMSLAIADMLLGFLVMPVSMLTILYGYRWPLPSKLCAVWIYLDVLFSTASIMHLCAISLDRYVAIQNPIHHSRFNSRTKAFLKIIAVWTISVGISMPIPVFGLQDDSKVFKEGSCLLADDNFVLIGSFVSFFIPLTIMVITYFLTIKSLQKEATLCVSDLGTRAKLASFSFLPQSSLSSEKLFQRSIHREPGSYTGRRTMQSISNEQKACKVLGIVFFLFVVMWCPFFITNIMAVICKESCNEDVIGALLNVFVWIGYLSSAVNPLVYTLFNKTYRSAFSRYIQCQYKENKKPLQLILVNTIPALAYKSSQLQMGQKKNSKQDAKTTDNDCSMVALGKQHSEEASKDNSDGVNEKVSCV
Sequence of Sodium-dependent serotonin transporter (P31645 whole entry): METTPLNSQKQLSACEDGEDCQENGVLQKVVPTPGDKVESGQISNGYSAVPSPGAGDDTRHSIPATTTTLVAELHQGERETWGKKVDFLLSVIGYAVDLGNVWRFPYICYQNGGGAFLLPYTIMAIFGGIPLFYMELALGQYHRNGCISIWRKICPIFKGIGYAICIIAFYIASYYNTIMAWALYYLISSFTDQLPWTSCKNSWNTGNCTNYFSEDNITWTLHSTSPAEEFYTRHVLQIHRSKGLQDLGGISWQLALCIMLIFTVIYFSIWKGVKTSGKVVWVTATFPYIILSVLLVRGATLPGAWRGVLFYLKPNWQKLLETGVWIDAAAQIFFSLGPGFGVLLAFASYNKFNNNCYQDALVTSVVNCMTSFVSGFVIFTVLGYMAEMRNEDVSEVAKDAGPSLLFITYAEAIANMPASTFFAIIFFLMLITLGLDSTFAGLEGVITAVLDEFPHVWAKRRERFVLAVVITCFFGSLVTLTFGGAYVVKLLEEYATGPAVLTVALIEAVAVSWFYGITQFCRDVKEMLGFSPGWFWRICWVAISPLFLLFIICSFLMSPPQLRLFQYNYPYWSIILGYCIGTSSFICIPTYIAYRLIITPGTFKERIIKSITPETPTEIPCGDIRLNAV

| pKi [1] | pKi [2] | ED50 (Rattus norvegicus [3]) [mg/kg] | ED50 (Rattus norvegicus [4]) [mg/kg] | pKi [5] | pKi [6] | pKi [7] | pKi (D(4) dopamine receptor) | pKi (D(2) dopamine receptor) | Ki [9] [nM] | pKi [10] | pKi (Histamine H1 receptor) | pKi [11] | pKi [12] | Compound | ED50 (Rattus norvegicus [8]) [mg/kg] |
| --- | --- | --- | --- | --- | --- | --- | --- | --- | --- | --- | --- | --- | --- | --- | --- |
| 7.82 | 8.44 | 2.5 | 7.9 | – | – | – | – | – | – | – | – | – | – | COc1cc2c(cc1OC)C1=NO[C@@H](CN3CCN(C/C=C(\C)c4ccccc4)CC3)[C@@H]1CN2 | – |
| – | – | – | – | < 6.00 | < 6.00 | < 6.00 | 6.63 | < 6.00 | > 1000 | < 6.00 | < 6.00 | < 6.00 | – | COc1cccc2c1CCC[C@H]2CN(C)CCc1ccc2ccoc2c1 | > 10 |
| – | – | – | – | < 6.00 | < 6.00 | 6.11 | – | < 6.00 | > 1000 | < 6.00 | < 6.00 | 6.44 | < 6.00 | Fc1ccc2c(c1)CC(CC1CN=CN1)C2 (stereo not drawn) | – |
